Laboratory results published in ChEMBL document CHEMBL1124067, “Design of potent cyclic gonadotropin releasing hormone antagonists” (J Med Chem, 1988).
Values joined by “and” are separate entries in the source; they are usually repeats but may differ in a detail not shown here. Equal values may be shown once. Positions of bridges follow the written chain, without caps; N, C: chain ends. Non-standard residues stand in square brackets, D forms with d. Residues, ends and D or L forms follow the SMILES beside them. dPhe(4-Cl) = N[C@H](Cc1ccc(Cl)cc1)C(=O)O; dPhe(4-F) = N[C@H](Cc1ccc(F)cc1)C(=O)O; d2Nal = N[C@H](Cc1ccc2ccccc2c1)C(=O)O; d3Pal = N[C@H](Cc1cccnc1)C(=O)O; ΔPro = O=C(O)[C@@H]1C=CCN1; Dap = NC[C@H](N)C(=O)O

Key:
[1] = biological target: T1, Gonadotropin-releasing hormone receptor (Rattus norvegicus, UniProt P30969); experiment: Inhibitory binding constant for Gonadotropin-releasing hormone receptor
T1 sequence (P30969 whole entry): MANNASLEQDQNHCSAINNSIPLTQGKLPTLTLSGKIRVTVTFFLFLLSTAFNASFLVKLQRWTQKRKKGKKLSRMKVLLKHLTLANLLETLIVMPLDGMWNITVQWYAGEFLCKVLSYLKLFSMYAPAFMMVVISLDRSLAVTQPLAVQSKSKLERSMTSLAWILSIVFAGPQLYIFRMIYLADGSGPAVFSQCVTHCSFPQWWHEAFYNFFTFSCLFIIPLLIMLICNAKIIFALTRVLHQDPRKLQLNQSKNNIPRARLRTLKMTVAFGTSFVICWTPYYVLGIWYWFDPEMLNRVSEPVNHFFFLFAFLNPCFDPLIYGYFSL

[2] = tested on: Rattus norvegicus; experiment: In vivo antiovulatory assay (AOA) carried out in rats injected sc; type: functional
Summary of the method: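 Antiovulatory assay following Corbin and Beattie. Cycling rats injected sc at noon on proestrus with peptide dissolved in saline (200 μL). Dose in micrograms; read-out is the number of rats ovulating out of the total.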

[3] = tested on: Rattus norvegicus; experiment: Effect of oral administration of compound (3 mg) on LH secretion by castrated male rats; ng of LH/mL; type: functional
Summary of the method: (§1)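 Adult Sprague-Dawley male rats, castrated under light ether anesthesia 7-10 days before assay. Peptide dissolved in 2 N HOAc, then diluted in 0.1% BSA-0.04 M phosphate buffer pH 7.4. Given by gavage tube (0.5 mL) under ether. Blood sampled before treatment and 5 h after. Plasma LH in ng/mL, mean ± SEM, five rats per treatment.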

[4] = tested on: Rattus norvegicus; experiment: Effect of oral administration of compound (1 mg) on LH secretion by castrated male rats; ng of LH/mL; type: functional; summary of the method: as §1
[5] = biological target: T2, Gonadotropin-releasing hormone receptor (Rattus norvegicus) (UniProt P30969); experiment: Inhibition of GnRH-stimulated LH secretion by cultured dispersed anterior pituitary cells; type: functional, cell-based; conditions: Pituitary gland cell
T2 sequence (whole entry): T1 sequence (P30969 whole entry)
Summary of the method: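 Cultured dispersed anterior pituitary cells. Antagonist inhibition of GnRH-stimulated LH secretion measured. Potency expressed relative to the standard [Ac-Δ3Pro1,DFpa2,DTrp3,6]GnRH (=1), with confidence range in parentheses.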

[6] = species: Rattus norvegicus; experiment: Effect on GnRH-induced LH secretion in intact male rats at 20 ng of compound; ng of LH/mL; type: functional
[7] = species: Rattus norvegicus; experiment: Effect on GnRH-induced LH secretion in intact male rats at 50 ng of compound; ng of LH/mL; type: functional

Structure (SMILES) | Kd [1] | Dose [2] | also measured
CC(=O)N[C@H](Cc1ccc2ccccc2c1)C(=O)N[C@H](Cc1ccc(F)cc1)C(=O)N[C@H](Cc1c[nH]c2ccccc12)C(=O)N[C@H]1CCC(=O)NC[C@@H](C(N)=O)NC(=O)[C@@H]2CCCN2C(=O)[C@H](CCCN=C(N)N)NC(=O)[C@H](CC(C)C)NC(=O)[C@@H](CCCN=C(N)N)NC(=O)[C@H](Cc2ccc(O)cc2)NC1=O | 1.1 nM |  | 
CC(=O)N[C@H](Cc1ccc2ccccc2c1)C(=O)N[C@H](Cc1ccc(F)cc1)C(=O)N[C@H](Cc1c[nH]c2ccccc12)C(=O)N[C@H]1CC(=O)NCCC[C@@H](C(N)=O)NC(=O)[C@@H]2CCCN2C(=O)[C@H](CCCN=C(N)N)NC(=O)[C@H](CC(C)C)NC(=O)[C@@H](CCCN=C(N)N)NC(=O)[C@H](Cc2ccc(O)cc2)NC1=O | 41 nM |  | 
CC(=O)N[C@H](Cc1ccc2ccccc2c1)C(=O)N[C@H](Cc1ccc(F)cc1)C(=O)N[C@H](Cc1c[nH]c2ccccc12)C(=O)N[C@H]1CNC(=O)C[C@@H](C(N)=O)NC(=O)[C@@H]2CCCN2C(=O)[C@H](CCCN=C(N)N)NC(=O)[C@H](CC(C)C)NC(=O)[C@@H](CCCN=C(N)N)NC(=O)[C@H](Cc2ccc(O)cc2)NC1=O | 10 nM |  | 
CC(=O)N[C@H](Cc1ccc2ccccc2c1)C(=O)N[C@H](Cc1ccc(F)cc1)C(=O)N[C@H](Cc1c[nH]c2ccccc12)C(=O)N[C@H]1CSSC[C@@H](C(N)=O)NC(=O)[C@@H]2CCCN2C(=O)[C@H](CCCN=C(N)N)NC(=O)[C@H](CC(C)C)NC(=O)[C@@H](CCCN=C(N)N)NC(=O)[C@H](Cc2ccc(O)cc2)NC1=O | 6 nM |  | 
CC(C)C[C@@H]1NC(=O)[C@@H](CCCN=C(N)N)NC(=O)[C@H](Cc2ccc(O)cc2)NC(=O)[C@@H](NC(=O)[C@@H](Cc2c[nH]c3ccccc23)NC(=O)[C@@H](Cc2ccc(F)cc2)NC(=O)[C@H](N)Cc2ccc3ccccc3c2)CSSC[C@@H](C(N)=O)NC(=O)[C@@H]2CCCN2C(=O)[C@H](CCCN=C(N)N)NC1=O |  | 50 µg and 100 µg | 
CC(=O)N[C@H](Cc1ccc2ccccc2c1)C(=O)N[C@H](Cc1ccc(F)cc1)C(=O)N[C@H](Cc1c[nH]c2ccccc12)C(=O)N[C@H]1CNC(=O)C[C@@H](C(=O)NCC(N)=O)NC(=O)[C@H](CCCNC(=N)N)NC(=O)[C@H](CC(C)C)NC(=O)[C@@H](CCCNC(=N)N)NC(=O)[C@H](Cc2ccc(O)cc2)NC1=O | > 100 nM |  | 
CC(=O)N[C@H](Cc1ccc2ccccc2c1)C(=O)N[C@H](Cc1ccc(Cl)cc1)C(=O)N[C@H](Cc1cccnc1)C(=O)N[C@H]1CC(=O)NCCC[C@@H](C(N)=O)NC(=O)[C@@H]2CCCN2C(=O)[C@H](CCCNC(=N)N)NC(=O)[C@H](CC(C)C)NC(=O)[C@@H](Cc2cccnc2)NC(=O)[C@H](CCCNC(=N)N)NC1=O | 11 nM |  | 
CC(=O)NC[C@H](NC(=O)[C@@H](Cc1cccnc1)NC(=O)[C@@H](Cc1ccc(Cl)cc1)NC(=O)[C@@H](Cc1ccc2ccccc2c1)NC(C)=O)C(=O)N[C@@H](CCCN=C(N)N)C(=O)N[C@H](Cc1cccnc1)C(=O)N[C@@H](CC(C)C)C(=O)N[C@@H](CCCN=C(N)N)C(=O)N1CCC[C@H]1C(=O)N[C@@H](CC(N)=O)C(N)=O [listing 1 of 2 here] | 1 nM |  | 
CC(=O)NC[C@H](NC(=O)[C@@H](Cc1cccnc1)NC(=O)[C@@H](Cc1ccc(Cl)cc1)NC(=O)[C@@H](Cc1ccc2ccccc2c1)NC(C)=O)C(=O)N[C@@H](CCCN=C(N)N)C(=O)N[C@H](Cc1cccnc1)C(=O)N[C@@H](CC(C)C)C(=O)N[C@@H](CCCN=C(N)N)C(=O)N1CCC[C@H]1C(=O)N[C@@H](CC(N)=O)C(N)=O [listing 2 of 2 here] |  | 50 µg | Activity [3]: 8.22
CC(=O)N[C@H](Cc1ccc2ccccc2c1)C(=O)N[C@H](Cc1ccc(Cl)cc1)C(=O)N[C@H](Cc1cccnc1)C(=O)N[C@H]1CC(=O)NC[C@@H](C(N)=O)NC(=O)[C@@H]2CCCN2C(=O)[C@H](CCCNC(=N)N)NC(=O)[C@H](CC(C)C)NC(=O)[C@@H](Cc2cccnc2)NC(=O)[C@H](CCCNC(=N)N)NC1=O | 1.1 nM |  | 
CC(=O)N[C@H](Cc1ccc2ccccc2c1)C(=O)N[C@H](Cc1ccc(Cl)cc1)C(=O)N[C@H](Cc1cccnc1)C(=O)N[C@H]1CCC(=O)NC[C@@H](C(N)=O)NC(=O)[C@@H]2CCCN2C(=O)[C@H](CCCNC(=N)N)NC(=O)[C@H](CC(C)C)NC(=O)[C@@H](Cc2cccnc2)NC(=O)[C@H](CCCNC(=N)N)NC1=O [listing 1 of 2 here] | 1 nM |  | 
CC(=O)N[C@H](Cc1ccc2ccccc2c1)C(=O)N[C@H](Cc1ccc(Cl)cc1)C(=O)N[C@H](Cc1cccnc1)C(=O)N[C@H]1CCC(=O)NC[C@@H](C(N)=O)NC(=O)[C@@H]2CCCN2C(=O)[C@H](CCCNC(=N)N)NC(=O)[C@H](CC(C)C)NC(=O)[C@@H](Cc2cccnc2)NC(=O)[C@H](CCCNC(=N)N)NC1=O [listing 2 of 2 here] |  | 10 µg and 25 µg | 
CC(=O)N[C@H](Cc1ccc2ccccc2c1)C(=O)N[C@H](Cc1ccc(Cl)cc1)C(=O)N[C@H](Cc1cccnc1)C(=O)N[C@H]1CSSC[C@@H](C(N)=O)NC(=O)[C@@H]2CCCN2C(=O)[C@H](CCCNC(=N)N)NC(=O)[C@H](CC(C)C)NC(=O)[C@@H](Cc2cccnc2)NC(=O)[C@H](CCCNC(=N)N)NC1=O (Ac-[d2Nal][dPhe(4-Cl)][d3Pal]CR[d3Pal]LRPC-NH2; disulfide 4-10) | 0.8 nM |  | 
CC(=O)N[C@H](Cc1ccc2ccccc2c1)C(=O)N[C@H](Cc1ccc(Cl)cc1)C(=O)N[C@H](Cc1cccnc1)C(=O)N[C@@H](CO)C(=O)N[C@@H](CCCNC(=N)N)C(=O)N[C@H](Cc1cccnc1)C(=O)N[C@@H](CC(C)C)C(=O)N[C@@H](CCCNC(=N)N)C(=O)N1CCC[C@H]1C(=O)N[C@H](C)C(N)=O (Ac-[d2Nal][dPhe(4-Cl)][d3Pal]SR[d3Pal]LRP[dA]-NH2) [listing 1 of 2 here] | 0.24 nM |  | 
CC(=O)N[C@H](Cc1ccc2ccccc2c1)C(=O)N[C@H](Cc1ccc(Cl)cc1)C(=O)N[C@H](Cc1cccnc1)C(=O)N[C@@H](CO)C(=O)N[C@@H](CCCNC(=N)N)C(=O)N[C@H](Cc1cccnc1)C(=O)N[C@@H](CC(C)C)C(=O)N[C@@H](CCCNC(=N)N)C(=O)N1CCC[C@H]1C(=O)N[C@H](C)C(N)=O (Ac-[d2Nal][dPhe(4-Cl)][d3Pal]SR[d3Pal]LRP[dA]-NH2) [listing 2 of 2 here] |  | 0.5 µg and 1 µg | 
CC(=O)N[C@H](Cc1ccc2ccccc2c1)C(=O)N[C@H](Cc1ccc(Cl)cc1)C(=O)N[C@H](Cc1cccnc1)C(=O)N[C@H]1CNC(=O)C[C@@H](C(N)=O)NC(=O)[C@@H]2CCCN2C(=O)[C@H](CCCNC(=N)N)NC(=O)[C@H](CC(C)C)NC(=O)[C@@H](Cc2cccnc2)NC(=O)[C@H](CCCNC(=N)N)NC1=O (Ac-[d2Nal][dPhe(4-Cl)][d3Pal][Dap]R[d3Pal]LRPD-NH2; lactam 4-10) | 4.5 nM and 10 nM |  | 
CC(=O)N[C@H](Cc1ccc2ccccc2c1)C(=O)N[C@H](Cc1ccc(F)cc1)C(=O)N[C@H](Cc1c[nH]c2ccccc12)C(=O)N[C@H]1CC(=O)NC[C@@H](C(N)=O)NC(=O)[C@@H]2CCCN2C(=O)[C@H](CCCN=C(N)N)NC(=O)[C@H](CC(C)C)NC(=O)[C@@H](CCCN=C(N)N)NC(=O)[C@H](Cc2ccc(O)cc2)NC1=O (Ac-[d2Nal][dPhe(4-F)][dW]DY[dR]LRP[Dap]-NH2; lactam 4-10) |  | 1 µg and 2.5 µg | 
CC(=O)N[C@H](Cc1ccc2ccccc2c1)C(=O)N[C@H](Cc1ccc(F)cc1)C(=O)N[C@H](Cc1c[nH]c2ccccc12)C(=O)N[C@@H](CO)C(=O)N[C@@H](Cc1ccc(O)cc1)C(=O)N[C@H](CCCN=C(N)N)C(=O)N[C@@H](CC(C)C)C(=O)N[C@@H](CCCN=C(N)N)C(=O)N1CCC[C@H]1C(=O)NCC(N)=O (Ac-[d2Nal][dPhe(4-F)][dW]SY[dR]LRPG-NH2) | 0.64 nM | 1 µg | Activity [4]: 6.4; Relative potency [5]: 0.6
CC(=O)N1CC=C[C@H]1C(=O)N[C@H](Cc1ccc(F)cc1)C(=O)N[C@H](Cc1c[nH]c2ccccc12)C(=O)N[C@@H](CO)C(=O)N[C@@H](Cc1ccc(O)cc1)C(=O)N[C@H](Cc1c[nH]c2ccccc12)C(=O)N[C@@H](CC(C)C)C(=O)N[C@@H](CCCNC(=N)N)C(=O)N1CCC[C@H]1C(=O)NCC(N)=O (Ac-[ΔPro][dPhe(4-F)][dW]SY[dW]LRPG-NH2) | 0.27 nM |  | 
CC(C)C[C@H](NC(=O)CNC(=O)[C@H](Cc1ccc(O)cc1)NC(=O)[C@H](CO)NC(=O)[C@H](Cc1c[nH]c2ccccc12)NC(=O)[C@H](Cc1cnc[nH]1)NC(=O)[C@@H]1CCC(=O)N1)C(=O)N[C@@H](CCCNC(=N)N)C(=O)N1CCC[C@H]1C(=O)NCC(N)=O [GONADORELIN] |  |  | Activity [6]: 1.84; Activity [7]: 2.42
